Results taken from ChEMBL document CHEMBL3046552, “Synthesis and antiviral bioactivities of 2-cyano-3-substituted-amino(phenyl) methylphosphonylacrylates (acrylamides) containing alkoxyethyl moieties” (2010).

What was measured:
Assay type in all cases: functional
Tobacco mosaic virus [1] = assay: In vivo antiviral activity against Tobacco mosaic virus (TMV) infected left side of tobacco leaves assessed as protective effect by decreasing local lesion number at 500 mg/l treated 12 hr before viral inoculation measured at 3-4 days after viral challenge
Summary of the method: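 Protective mode: compound solution smeared on the left half of same-age N. tabacum leaves, solvent on the right half as control. After 12 h, the leaves were dusted with silicon carbide and brush-inoculated with TMV at 6 × 10^-3 mg/mL. Local lesions counted 3-4 days after inoculation.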

Tobacco mosaic virus [2] = assay: In vivo antiviral activity against Tobacco mosaic virus (TMV) infected left side of tobacco leaves assessed as curative effect by decreasing local lesion number at 500 mg/l treated after viral inoculation measured at 3-4 days after viral challenge
Summary of the method: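 Curative mode: N. tabacum leaves of the same age; compound solution smeared on left half, solvent on right half as control. Local lesions counted 3-4 days after inoculation; three repeats per compound. Inhibition rate derived from average lesion numbers of treated versus untreated control halves. TMV purified from infected leaves (PEG precipitation, 4 °C).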

Tobacco mosaic virus [3] = assay: In vivo antiviral activity against Tobacco mosaic virus (TMV) infected left side of tobacco leaves assessed as inactivation effect by decreasing local lesion number at 500 mg/l co-incubated with virus for 30 min before inoculation onto leaves measured at 3-4 days after viral challenge
Summary of the method: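 TMV, purified from infected N. tabacum leaves by grinding in phosphate buffer and PEG precipitation at 4 °C, was mixed with an equal volume of compound solution for 30 min. The mixture was inoculated on the left half of the leaf and a solvent-virus mixture on the right half as control. Local lesions recorded 3-4 days later.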

SMILES	inhibition in vivo at 500 µg/mL (Tobacco mosaic virus [1])	inhibition in vivo at 500 µg/mL (Tobacco mosaic virus [2])	inhibition in vivo at 500 µg/mL (Tobacco mosaic virus [3])
COCCOP(=O)(OCCOC)C(N/C(SC)=C(/C#N)C(=O)OC)c1ccccc1 (configuration not stated)	0%	28.8%	0%
COCCOP(=O)(OCCOC)C(N/C(SC)=C(/C#N)C(=O)OC)c1ccccc1F (configuration not stated)	22%	34.5%	41%
CCOCCOP(=O)(OCCOCC)C(N/C(SC)=C(/C#N)C(=O)NCc1ccccc1)c1ccccc1 (configuration not stated)	34.5%	47.3%	40.1%
CCOCCOP(=O)(OCCOCC)C(N/C(SC)=C(/C#N)C(=O)NCc1ccccc1)c1ccccc1F (configuration not stated)	55.4%	54.3%	79.9%
CCOCCOP(=O)(OCCOCC)C(N/C(SC)=C(/C#N)C(=O)OC)c1ccccc1F (configuration not stated)	0%	33%	12%
CCOCCOC(=O)/C(C#N)=C(\NC(c1ccccc1F)P(=O)(OCCOC)OCCOC)SC (configuration not stated)	21.9%	31.4%	33.3%
CCOCCOP(=O)(OCCOCC)C(N/C(SC)=C(/C#N)C(=O)OC)c1ccccc1 (configuration not stated)	0%	4.3%	0%
CNCC(=O)N[C@@H](CO)C(=O)N[C@H]1[C@H](O)[C@@H](O)[C@H](n2ccc(N)nc2=O)O[C@@H]1C(N)=O [NINGNANMYCIN]	57.7%	58.9%	96%
CCOCCOP(=O)(OCCOCC)C(N/C(SC)=C(/C#N)C(=O)OCC)c1ccccc1 (configuration not stated)	45.9%	51.1%	35.4%
COCCOP(=O)(OCCOC)C(N/C(SC)=C(/C#N)C(=O)OCCOc1ccccc1)c1ccccc1 (configuration not stated)	14.4%	31%	21%
CCOCCOP(=O)(OCCOCC)C(N/C(SC)=C(/C#N)C(=O)OCCOC)c1ccccc1 (configuration not stated)	60.2%	58.8%	78.9%
CCOCCOC(=O)/C(C#N)=C(\NC(c1ccccc1)P(=O)(OCCOCC)OCCOCC)SC (configuration not stated)	40.7%	46.4%	29.5%
COCCOP(=O)(OCCOC)C(N/C(SC)=C(/C#N)C(=O)OCCOc1ccccc1)c1ccccc1F (configuration not stated)	29%	41.8%	44%
CCOCCOP(=O)(OCCOCC)C(N/C(SC)=C(/C#N)C(N)=O)c1ccccc1 (configuration not stated)	54.4%	56.7%	80%
CCOCCOC(=O)/C(C#N)=C(\NC(c1ccccc1F)P(=O)(OCCOCC)OCCOCC)SC (configuration not stated)	31%	41.9%	40.2%
COCCOP(=O)(OCCOC)C(N/C(SC)=C(/C#N)C(N)=O)c1ccccc1 (configuration not stated)	50%	43.2%	66.7%
CCOCCOP(=O)(OCCOCC)C(N/C(SC)=C(/C#N)C(=O)OCCOc1ccccc1)c1ccccc1 (configuration not stated)	3.8%	44.1%	31.9%
COCCOC(=O)/C(C#N)=C(\NC(c1ccccc1F)P(=O)(OCCOC)OCCOC)SC (configuration not stated)	0%	9.9%	0%
CCOCCOP(=O)(OCCOCC)C(N/C(SC)=C(/C#N)C(=O)OCC)c1ccccc1F (configuration not stated)	12.9%	45.6%	33.4%
CCOCCOP(=O)(OCCOCC)C(N/C(SC)=C(/C#N)C(=O)OCCOC)c1ccccc1F (configuration not stated)	58.9%	60%	85.5%
CCOCCOC(=O)/C(C#N)=C(\NC(c1ccccc1)P(=O)(OCCOC)OCCOC)SC (configuration not stated)	0%	23.7%	12.2%
CCOCCOP(=O)(OCCOCC)C(N/C(SC)=C(/C#N)C(N)=O)c1ccccc1F (configuration not stated)	30%	30.6%	33.9%
COCCOC(=O)/C(C#N)=C(\NC(c1ccccc1)P(=O)(OCCOC)OCCOC)SC (configuration not stated)	40%	43.1%	41.9%
COCCOP(=O)(OCCOC)C(N/C(SC)=C(/C#N)C(N)=O)c1ccccc1F (configuration not stated)	30%	22%	44.8%
COCCOP(=O)(OCCOC)C(N/C(SC)=C(/C#N)C(=O)NCc1ccccc1)c1ccccc1 (configuration not stated)	39.7%	29.6%	32.1%
COCCOP(=O)(OCCOC)C(N/C(SC)=C(/C#N)C(=O)NCc1ccccc1)c1ccccc1F (configuration not stated)	39.9%	28.6%	40.8%
CCOC(=O)/C(C#N)=C(\NC(c1ccccc1F)P(=O)(OCCOC)OCCOC)SC (configuration not stated)	0%	21.7%	0%
CCOC(=O)/C(C#N)=C(\NC(c1ccccc1)P(=O)(OCCOC)OCCOC)SC (configuration not stated)	21%	32.1%	28.3%
CCOCCOP(=O)(OCCOCC)C(N/C(SC)=C(/C#N)C(=O)OCCOc1ccccc1)c1ccccc1F (configuration not stated)	30.7%	27.7%	23.7%
